# Compound activity as filed in PubChem BioAssay.
# Many of the other results were omitted from the sample, so hits are more common in it than they were.
# HUVEC prolif 384: inhibitors of HUVEC proliferation, primary screen, cell-based, 384-well; viability, % at 10 µM (by protocol); actives 1.1% (n = 86,000); AID 648, 2007; CellTiter-Glo luminescence, 72 h; active compounds read low;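 active means viability at or below 30%; inactive means viability above 30%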;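 further: 100% = median luminescence of DMSO-only cell control wells on each plate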
# H69AR growth 86K: proliferation blockers of H69AR lung cancer cells, primary screen, cell-based, human, 86K library; actives 6% (n = 85,000); AID 598, 2007; H69AR lung tumor viability, ATP luminescence, 72 h; active compounds read low; viability, % at 10 µM;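 active means viability at or below 40%; inactive means viability above 40%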;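 further: multidrug resistant small cell line overexpressing MRP-1 efflux transporter; 100% = mean luminescence of untreated control wells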
# HCT116 bCat-KO: primary screen for growth suppressors in beta-catenin knockout HCT116 cells (colon tumor, human). viability, % at 10 µM. HCT116 beta-catenin knockout viability, CellTiter-Glo, 60 h; active compounds read low. actives 1.5% (n = 140,000);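 active means viability at or under a set limit, the compound median less 4 SD, cut at about 6% in these data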;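 further: 0% = Hyamine 1622 control at 20 µM and 100% = untreated cell control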
# PTEN del growth: growth suppression of PTEN-null HCT116, primary screen, cell-based, CellTiter-Glo | HCT116 PTEN-null viability, 60 h; active compounds read low | viability, % at 10 µM | AID 827, 2007 | actives 1.2% (n = 140,000);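 active means viability at or below a set limit, 4 SD under the median of all tested compounds, cut at about 3.7% in these data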;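 further: PTEN knockout HCT116 line with beta catenin targeted HCT116 as companion control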
# Lung fibro prol: antiproliferative effect on LL 47 fibroblasts – human, LL 47 cells, CellTiter-Glo luminescence, primary screen. actives 1.1% (n = 85,000). viability, % at 10 µM. LL 47 human lung fibroblast viability, ATP luminescence; active compounds read low. AID 719, 2007;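 active means viability at or below 50% in the single dose screen; inactive means viability above 50%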;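 further: compound exposure lasted 72 h before the ATP readout; 100% = median luminescence of untreated cell-only wells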
#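 Material: Human LL 47 lung fibroblast cells | Input: 1,150 cells/well | Buffer or medium: IMEM plus 15% FBS | Compound dosing: 0.1% DMSO in all compound wells | Times: Overnight cell rest, 72 h compound treatment at 37 °C | Signal: CellTiter-Glo luminescence measuring cellular ATP | Measure: % viability versus median cells-only luminescence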
# * marks the source's active call; other numbers are inactive results; x = not tested or not shown.
SMILES,HUVEC prolif 384,H69AR growth 86K,HCT116 bCat-KO,PTEN del growth,Lung fibro prol
N#Cc1c(-c2ccccc2F)cc(C2CC2)nc1SCC(=O)c1cccs1,x,x,83.1,74.4,x
O=C1NC(c2ccc3c(c2)OCO3)Nc2ccccc21 (configuration not stated),62.9,27.1*,27.1,27.8,89.4
Cc1nc2cc(N3CCCCC3)c(NC(=O)c3ccncc3)cc2c(=O)n1Cc1ccccc1,x,x,4.4*,4.2,x
CC(=O)C1=C(C)N(Cc2ccccc2)C(=O)N[C@@H]1c1cccc(C(F)(F)F)c1,x,x,88.8,88.8,x
CCC(C)c1ccc(NC(=O)COc2c(F)c(F)c(C(F)(F)F)c(F)c2F)cc1 (configuration not stated),x,x,74.9,78.8,x
O=C(CSc1ncnc2scc(-c3ccc(Cl)cc3)c12)NCc1ccc2c(c1)OCO2,x,x,89.1,61.8,x
COC(=O)c1sc(-c2ccccc2)cc1NC(=O)c1ccc(OC)cc1,x,x,3.1*,5.8,x
O=C(Nc1ccc2nc(-c3cccnc3)[nH]c2c1)c1ccccc1F,93.7,34.1*,98.9,112.1,109.3
CC(=O)c1cccc2c(O)c(C3=Nc4ccccc4C3=O)[nH]c12,36.0,1.5*,38.2,35.5,61.2
O=C(CCN1CCC(c2ccccc2)C1)c1ccccc1 (configuration not stated),x,x,87.0,96.0,x
CCCCNC(=O)CC1Nc2ccccc2NC1=O (configuration not stated),102.3,92.1,94.7,97.8,98.2
CCc1c(C(=O)Nc2cc(C)ccc2OC)[nH]c(C)c1C(C)=O,65.6,74.4,78.1,82.3,92.4
O=C(Oc1cccc(Nc2ncnc3ccccc23)c1)c1ccccc1Cl,x,x,70.5,71.7,x
CCOc1ccc(NC(=O)CCN2CCN(c3ccccc3F)CC2)cc1,70.8,24.5*,42.6,44.1,92.7
Fc1cccc(Nc2cc(-n3cccn3)ncn2)c1,88.3,51.7,81.5,77.2,95.7
O=C(Cc1ccccc1)NCC(=O)N1CCCCCC1,97.3,113.2,84.7,96.1,93.4
CC(NC(=S)Nc1ccc(Cl)cc1)C(c1ccccc1)N1CCOCC1 (configuration not stated),x,x,61.5,57.0,x
Clc1cccc(-c2ccc(C=Nc3ccc(N4CCOCC4)cc3)o2)c1,x,x,88.7,90.3,x
CCOC(=O)N1CCN(c2c(NCc3cccs3)c(=O)c2=O)CC1,70.4,31.0*,42.6,38.4,85.2
O=C(c1ccccc1[N+](=O)[O-])N1CCC(Cc2ccccc2)CC1,x,x,92.9,99.7,x
Cc1nc(NC2=NCN(CCc3ccccc3)CN2)nc2c(C)cccc12,1.7*,5.5*,x,x,32.5*
CCOC(=O)c1c(NC(=O)CSc2nc3c(c(=O)n(C)c(=O)n3C)n2CC)sc(C)c1C,52.7,4.0*,x,x,88.5
O=C(CN1C(=O)COc2ccccc21)N1CCc2ccccc2C1,84.4,107.7,72.0,79.9,3.1*
O=C(NCc1cccnc1)/C(=C\c1ccc(-c2ccc(Cl)c(Cl)c2)o1)S(=O)(=O)c1ccccc1,x,x,1.8*,1.5*,x
NC(=O)c1c(NC(=O)CSc2nnc(-c3ccccc3)n2CC2CCCO2)sc2c1CCC2 (configuration not stated),94.7,32.9*,86.2,96.1,95.6
SMILES,HUVEC prolif 384,H69AR growth 86K,HCT116 bCat-KO,PTEN del growth,Lung fibro prol
CN(C(=O)c1ccc(NC(=O)c2cnccn2)cc1)C1CCCCC1,91.0,91.4,x,x,97.5
CCOC(=O)CNC(=O)CNC(=O)c1ccc(OCC(C)C)cc1,89.1,53.8,91.0,96.9,82.5
CCOc1ccc(-c2nnn(CC(=O)N3CCCC3)n2)cc1OCC,90.3,83.4,102.1,103.5,97.7
O=C(CCN1CCN(c2ccccc2F)CC1)c1ccc(Br)cc1,69.6,7.7*,72.7,61.5,85.7
CCOC(=O)N1CCN(C(=O)C2CCN(S(=O)(=O)c3ccc(C)cc3)CC2)CC1,97.6,95.7,103.3,101.0,103.5
CCOC(=O)c1cc(C#N)c(SCc2cccc3ccccc23)nc1C,95.9,95.6,69.5,72.0,89.9
